Test results: article PMC4277207 (ChemMedChem, 2014)
“Also recorded” adds a separate entry of the source. Read-outs that look alike come from different tables or passages of the source.

How the values were obtained:
[1] = target: human D3 receptor (Homo sapiens, UniProt P35462); type: cell-based; conditions: hD3-transfected CHOp cells, mitogenesis; for IC50: read-out: Agonist activity: IC50, mean ± SEM of 3–6 determinations
[2] = tested on: D1-like receptor (D1 and D5); experiment: [3H]SCH 23390 binding assay, rat striatal membranes; conditions: ratio of Ki values, rat brain preparation
[3] = tested on: D2-like receptor (D2, D3, and D4); experiment: [3H]spiperone binding assay, rat striatal; conditions: ratio of Ki values, rat brain preparation
In short: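 The D2-like assay used [3H]spiperone at 0.2 nM on caudate-putamen membranes at 1.5 mg o.w.w./mL, in agonist-optimised Tris-HCl/KCl/MgCl2/CaCl2 buffer at pH 7.4. Nonspecific binding was set with 1 μM (+)-butaclamol, and KD was 0.4 nM. For two-site curves, the high-affinity Ki is reported. […] Values are means of 3–6 determinations.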

[4] = type: in vitro ADME

Chain of human D3 receptor (P35462 whole entry): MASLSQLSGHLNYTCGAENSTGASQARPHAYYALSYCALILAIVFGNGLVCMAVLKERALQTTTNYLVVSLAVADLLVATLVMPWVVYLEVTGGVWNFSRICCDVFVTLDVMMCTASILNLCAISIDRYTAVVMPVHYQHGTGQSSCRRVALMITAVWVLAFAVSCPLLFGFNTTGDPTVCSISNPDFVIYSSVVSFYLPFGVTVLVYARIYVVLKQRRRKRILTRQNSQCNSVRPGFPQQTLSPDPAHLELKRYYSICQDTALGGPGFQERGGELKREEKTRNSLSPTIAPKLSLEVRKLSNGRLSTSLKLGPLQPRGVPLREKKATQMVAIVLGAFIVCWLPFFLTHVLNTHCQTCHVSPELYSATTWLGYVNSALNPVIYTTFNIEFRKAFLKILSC

% of Stimulation compared to Quinpirole as the standard agonist [1] [%] | functional activity at the human D3 receptor (agonist character) [1] | IC50 [1] [nM] | Selectivity D1-like/D3 [2] | Selectivity D2-like/D3 [3] | t1/2 in human liver microsomes [4] [h] | Percentage remaining of compounds in human liver microsomes ([4]; 0 h) [%] | Percentage remaining of compounds in human liver microsomes ([4]; 5 min) [%] | Percentage remaining of compounds in human liver microsomes ([4]; 10 min) [%] | Percentage remaining of compounds in human liver microsomes ([4]; 0.25 h) [%] | Percentage remaining of compounds in human liver microsomes ([4]; 0.5 h) [%] | Percentage remaining of compounds in human liver microsomes ([4]; 1 h) [%] | SMILES
100 | full D3 agonists | 18 ± 2.7 | 84,474 | 12,836 | >1 | 100 | 99.7 | 98.5 | 92.5 | 83.0 | 74.1 | CCCN(CC[C@]1(O)C[C@@H](NC(=O)c2cccc(OC)c2)C1)[C@H]1CCc2nc(N)sc2C1 (relative stereo) [Compound 21, N-(cis-3-(2-(((S)-2-Amino-4,5,6,7-tetrahydrobenzo[d]thiazol-6-yl)(propyl)amino)-ethyl)-3-hydroxycyclobutyl)-3-methoxybenzamide]
100 | full D3 agonists | 17 ± 4.4 | 53,684 | 414 |  |  |  |  |  |  |  | CCCN(CC[C@]1(O)C[C@@H](NS(=O)(=O)c2ccc(F)cc2)C1)[C@H]1CCc2nc(N)sc2C1 (relative stereo) [Compound 33, N-(cis-3-(2-(((S)-2-Amino-4,5,6,7-tetrahydrobenzo[d]thiazol-6-yl)(propyl)amino)-ethyl)-3-hydroxycyclobutyl)-4-fluorobenzenesulfonamide]
100 | full D3 agonists | 2 ± 0.49 | 116,521 | 36,956 |  |  |  |  |  |  |  | CCCN(CCC1(O)CC(NC(=O)c2ccccc2F)C1)[C@H]1CCc2nc(N)sc2C1 (stereo in doubt) [Compound 15, N-(cis-3-(2-(((S)-2-amino-4,5,6,7-tetrahydrobenzo[d]thiazol-6-yl)(propyl)amino)-ethyl)-3-hydroxycyclobutyl)-2-fluorobenzamide]
100 | full D3 agonists | 2 ± 0.34 | 65,581 | 16,272 |  |  |  |  |  |  |  | CCCN(CCC1(O)CC(NC(=O)c2ccc(F)c(Cl)c2)C1)[C@H]1CCc2nc(N)sc2C1 (stereo in doubt) [Compound 18, N-(cis-3-(2-(((S)-2-amino-4,5,6,7-tetrahydrobenzo[d]thiazol-6-yl)(propyl)amino)-ethyl)-3-hydroxycyclobutyl)-3-chloro-4-fluorobenzamide]
 |  |  | 61,143 | 3,779 | >1 | 100 | 97.7 | 94.1 | 94.0 | 85.5 | 76.7 | CCCN(CCC1(O)CC(NC(=O)c2ccc(OC)cc2)C1)[C@H]1CCc2nc(N)sc2C1 (stereo in doubt) [Compound 20, N-(cis-3-(2-(((S)-2-Amino-4,5,6,7-tetrahydrobenzo[d]thiazol-6-yl)(propyl)amino)-ethyl)-3-hydroxycyclobutyl)-4-methoxybenzamide]
 |  |  | 24,516 | 19 |  |  |  |  |  |  |  | CCCN(CCC1(O)CC(NS(=O)(=O)c2ccc(F)c(F)c2)C1)[C@H]1CCc2nc(N)sc2C1 (stereo in doubt) [Compound 35, N-(cis-3-(2-(((S)-2-Amino-4,5,6,7-tetrahydrobenzo[d]thiazol-6-yl)(propyl)amino)-ethyl)-3-hydroxycyclobutyl)-3,4-difluorobenzenesulfonamide]

SMILES | % of Stimulation compared to Quinpirole as the standard agonist [1] [%] | functional activity at the human D3 receptor (agonist character) [1] | IC50 [1] [nM] | Selectivity D1-like/D3 [2] | Selectivity D2-like/D3 [3] | t1/2 in human liver microsomes [4] [h] | Percentage remaining of compounds in human liver microsomes ([4]; 0 h) [%] | Percentage remaining of compounds in human liver microsomes ([4]; 5 min) [%] | Percentage remaining of compounds in human liver microsomes ([4]; 10 min) [%] | Percentage remaining of compounds in human liver microsomes ([4]; 0.25 h) [%] | Percentage remaining of compounds in human liver microsomes ([4]; 0.5 h) [%] | Percentage remaining of compounds in human liver microsomes ([4]; 1 h) [%]
CCCN(CC[C@]1(O)C[C@@H](NC(=O)c2cccc(-c3noc(C)n3)c2)C1)[C@H]1CCc2nc(N)sc2C1 (relative stereo) [Compound 23, N-(cis-3-(2-(((S)-2-amino-4,5,6,7-tetrahydrobenzo[d]thiazol-6-yl)(propyl)amino)-ethyl)-3-hydroxycyclobutyl)-3-(5-methyl-1,2,4-oxadiazol-3-yl)benzamide] | 100 | full D3 agonists; also recorded: full agonist | 19 ± 1.5 | 28,300 | 29,800 | >1 | 100 | 96.6 | 99.2 | 99.0 | 90.0 | 65.5
CCCN(CCC1(O)CC(NS(=O)(=O)c2ccc(F)c(Cl)c2)C1)[C@H]1CCc2nc(N)sc2C1 (stereo in doubt) [Compound 34, N-(cis-3-(2-(((S)-2-Amino-4,5,6,7-tetrahydrobenzo[d]thiazol-6-yl)(propyl)amino)-ethyl)-3-hydroxycyclobutyl)-3-chloro-4-fluorobenzenesulfonamide] | 100 | full D3 agonists | 26 ± 4.1 | 18,217 | 1,052 |  |  |  |  |  |  | 
